Results on 2 molecules are retold here after ChEMBL document CHEMBL3352597, “Heck products of parthenolide and melampomagnolide-B as anticancer modulators that modify cell cycle progression” (Eur J Med Chem, 2014).

Activity calls are given as the source filed them. No cut-off for these calls is given here.

The subject of this experiment is Oocyte. Nature of the experiment: Induction of immature stage VI Xenopus oocyte maturation assessed as stimulation of progesterone-mediated maturation measured as germinal vesicle (nuclear) breakdown at 100 uM after overnight incubation. It counts as functional, cell-based. The essentials: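 Oocytes (20 per well) pre-treated overnight with compound (100 μM final, DMSO) or DMSO vehicle, then stimulated with 2 μg/ml progesterone. GVBD (animal-pole white spot) scored at the time 50% of DMSO controls reach GVBD. Rate relative to control: 1.0 means no difference, above 1.0 acceleration, below 1.0 delay, 0.0 no maturation. Differences over 20% followed up.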

In the case of `C[C@@]12CC/C=C(/CO)CC[C@@H]3/C(=C\c4ccc(N)cc4)C(=O)O[C@@H]3[C@@H]1O2`, the result was Active.

Take `C[C@@]12CC/C=C(/CO)CC[C@@H]3/C(=C\c4ncc[nH]4)C(=O)O[C@@H]3[C@@H]1O2`: the outcome was Active.
